The results in this text go back to ChEMBL document CHEMBL4433233, “Folic acid conjugates of a bleomycin mimic for selective targeting of folate receptor positive cancer cells” (Bioorg Med Chem Lett, 2019).

SMILES strings stand for the structures. Calls of active or inactive are those of the source. No cut-off for these calls is given here.

Data set [1] relates to KB. The data set is described as follows: Cytotoxicity against human KB cells in low folate medium assessed as metabolic activity at 30 uM measured after 72 hrs by MTS assay relative to control. In kind it is functional. The method in brief:
(§1)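 MTS metabolic-activity assay under low folate conditions (RPMI-1640, 10% dialyzed FCS, supplemented with 2 nM FA). Compounds were added as free ligand at 30 or 50 μM for 24, 48 and 72 h. Activity is expressed relative to DMSO control. Each treatment was run in triplicate and each experiment three times; mean ± SEM.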

In data set [2] the test system is KB. Put plainly: Induction of ROS generation in human KB cells at 30 uM incubated for 72 hrs by APF probe-based flow cytometer analysis relative to control. In kind it is functional. The method in brief: (§2)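 Cells were treated with 30 μM compound. Highly reactive oxygen species were detected with the APF probe, and APF mean fluorescence intensity was measured by FACS and normalized to solvent control.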
On the technique in general: In flow cytometry, cells or beads pass a laser one at a time.

The nature of data set [3]: (§3) Cytotoxicity against human MCF7 cells in low folate medium assessed as metabolic activity at 30 uM incubated for 72 hrs by MTS assay relative to control. Conditions: MCF7 cells, read-out: Activity. Format: ADME, cell-based. In short, it runs like this: as §1
In general terms: Formazan colour is commonly taken as a measure of viable cells.

A further data set is filed under the species Homo sapiens. The data set is described as follows: Displacement of folate-FITC from folate receptor in human KB cells at 25 to 1000 pmol incubated for 10 mins by FITC staining-based FACS analysis. In kind it is cell-based. The method in brief:
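Competition binding in 0.5·10^6 KB cells per experiment. Compound at 25, 50, 100, 250, 500 or 1000 pmol was combined with 50 pmol Folate-FITC. Cell-bound fluorescence was read by FACS as MFI on channel PL-1. Mean ± SEM, N ≥ 5.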

In data set [4] the test system is MCF7. The data set is described as follows: Cytotoxicity against human MCF7 cells in high folate medium assessed as reduction in metabolic activity at 50 uM incubated for 24 to 72 hrs by MTS assay. In kind it is ADME, cell-based. Conditions: mcf7, 50 µM. In short, it runs like this:
(§4)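 MTS assay in standard high folate medium (RPMI-1640 containing 2.3 μM FA, 10% FCS). Cells were treated with 30 or 50 μM compound for 24, 48 and 72 h. Metabolic activity was compared with solvent control.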

For data set [5], the system named is KB. The data set is described as follows: Cytotoxicity against human KB cells in low folate medium assessed as metabolic activity at 50 uM measured after 72 hrs by MTS assay relative to control. In kind it is functional. The method in brief: as §1
Data set [6] has as its system KB. The data set is described as follows: Cytotoxicity against human KB cells in high folate medium assessed as reduction in metabolic activity at 30 uM incubated for 24 to 72 hrs in the presence of excess folic acid by MTS assay. In kind it is functional, cell-based. In short, it runs like this: (§5)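 Competition MTS assay in standard RPMI medium (high folate). Cells were co-treated with 30 μM compound plus 150 μM FA, or with 150 μM FA alone, for 24, 48 and 72 h, and metabolic activity was read by MTS.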

A short description of data set [7]: (§6) Cytotoxicity against human MCF7 cells in low folate medium assessed as metabolic activity at 50 uM incubated for 72 hrs by MTS assay relative to control. Format: ADME, cell-based. Conditions: MCF7 cells, read-out: Activity. The method in brief:
as §1

In data set [8] the test system is MCF7. Put plainly: Induction of ROS generation in human MCF7 cells at 30 uM incubated for 72 hrs by APF probe-based flow cytometer analysis relative to control. In kind it is cell-based. Conditions: mcf7, 72 h. The method in brief: as §2
Data set [9] deals with IGROV-1. The data set is described as follows: Cytotoxicity against human IGROV1 cells in low folate medium assessed as metabolic activity at 30 uM incubated for 72 hrs by MTS assay relative to control. In kind it is functional. The method in brief:
as §1

The test system of data set [10] is MCF7. Put plainly: Cytotoxicity against human MCF7 cells in high folate medium assessed as reduction in metabolic activity at 30 uM incubated for 24 to 72 hrs in the presence of excess folic acid by MTS assay. Format: ADME, cell-based. The note with it: mcf7, 30 µM. The method in brief:
as §5

Data set [11] deals with IGROV-1. The data set is described as follows: Cytotoxicity against human IGROV1 cells in low folate medium assessed as metabolic activity at 50 uM incubated for 72 hrs by MTS assay relative to control. In kind it is functional. In short, it runs like this:
as §1

Data set [12] can be described thus: Stability in pH 8.5 tris-HCl buffer assessed as cleavage of compound in presence of Fe(ClO4)2 and GSH incubated for 20 mins by LC-MS analysis. In kind it is physicochemical. The note with it: pH 8.5, 20 min. The method in brief: (§7)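 Conjugate kept in tris-HCl buffer pH 8.5 with two equivalents of Fe(ClO4)2 and 5 mM glutathione. LC-MS was used to follow in situ iron-complex formation and disulphide cleavage products at 5 min, 20 min and for a further 3 h.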

Data set [13] concerns IGROV-1. Put plainly: Cytotoxicity against human IGROV1 cells in high folate medium assessed as reduction in metabolic activity at 30 uM incubated for 24 to 72 hrs in the presence of excess folic acid by MTS assay. In kind it is functional, cell-based. In short, it runs like this: as §5
Data set [14] in a line: Stability in pH 8.5 tris-HCl buffer assessed as compound cleavage in presence of Fe(ClO4)2 and GSH after 5 mins by LC-MS analysis. Conditions: pH 8.5, 5 min. In kind it is physicochemical. The method in brief: as §7
The nature of data set [15]: Binding affinity to iron assessed as formation of iron complex in the presence of Fe(ClO4)2 and GSH after 5 mins by LC-MS analysis. The method in brief:
as §7

The test system of a further data set is DNA. Put plainly: Induction of Escherichia coli XL1 Blue pUC18 DNA cleavage assessed as turnover frequency in presence of DTT and 1 equivalent of (NH4)2Fe(SO4)2.6H2O at 1 uM by agarose gel electrophoresis method. In kind it is nucleic-acid assay. In short, it runs like this: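 Supercoiled pUC18 plasmid DNA was incubated at 37 °C with 1 μM iron complex in the presence of DTT as reductant. Strand cleavage was followed and turnover frequency determined.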

For data set [16], the system named is KB. The data set is described as follows: Cytotoxicity against human KB cells in high folate medium assessed as reduction in metabolic activity at 30 uM incubated for 24 to 72 hrs by MTS assay. Format: functional, cell-based. The method in brief:
as §4

A short description of data set [17]: Retention time of the compound by LC-MS analysis. In kind it is physicochemical.
Data set [18] deals with KB. The data set is described as follows: Cytotoxicity against human KB cells in low folate medium assessed as reduction in metabolic activity at 1 to 150 uM incubated for 24 to 72 hrs by MTS assay. Format: functional, cell-based. In short, it runs like this: (§8)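 MTS metabolic-activity assay in low folate RPMI-1640 with 10% dialyzed FCS and 2 nM FA. Compound concentrations ran from 1 to 150 μM, with incubation for 24, 48 and 72 h. IC50 values were derived from the concentration-response data.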

The subject of data set [19] is IGROV-1. The data set is described as follows: Cytotoxicity against human IGROV1 cells in low folate medium assessed as reduction in metabolic activity at 1 to 150 uM incubated for 24 to 72 hrs by MTS assay. In kind it is functional, cell-based. In short, it runs like this: as §8
Data set [20] relates to MCF7. Described as §3. Format: ADME, cell-based. The note with it: mcf7, 72 h, 30 µM. In short, it runs like this: as §1
Data set [21] is described as follows: Stability in pH 8.5 tris-HCl buffer assessed as cleavage of compound in presence of Fe(ClO4)2 and GSH incubated for 3 hrs by LC-MS analysis. The note with it: pH 8.5, 3 h.
For data set [22], the system named is KB. Put plainly: Cytotoxicity against human KB cells in low folate medium assessed as reduction in metabolic activity at 30 uM measured after 48 hrs by MTS assay. In kind it is functional, cell-based. In short, it runs like this: (§9)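 MTS assay on KB cells under low folate conditions (RPMI-1640, 10% dialyzed FCS, 2 nM FA). Cells were exposed to 30 or 50 μM compound as free ligand for 24, 48 and 72 h and compared with DMSO control. Treatments in triplicate, experiment repeated three times; mean ± SEM.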

Data set [23] deals with MCF7. The description is as §6. In kind it is ADME, cell-based. The note with it: mcf7, 72 h, 50 µM. In short, it runs like this:
as §1

Data set [24] deals with KB. Put plainly: Cytotoxicity against human KB cells in low folate medium assessed as reduction in metabolic activity at 50 uM measured after 48 hrs by MTS assay. Format: functional, cell-based. The method in brief: as §9
Data set [25] concerns MCF7. The data set is described as follows: Cytotoxicity against human MCF7 cells in low folate medium assessed as reduction in metabolic activity at 1 to 150 uM incubated for 24 to 72 hrs by MTS assay. In kind it is ADME, cell-based. Conditions: mcf7, 150 µM. In short, it runs like this: as §8

For `Nc1nc(O)c2nc(CNc3ccc(C(=O)N[C@@H](CCC(=O)NCCNC(=O)CCSSCCC(=O)NCCCNC(=O)c4ccc(CN(Cc5ccccn5)C(c5ccccn5)c5ccccn5)nc4)C(=O)O)cc3)cnc2n1`, the Activity in the data set with KB [1] is 38.8%; in the data set on MCF7 [4], “Non-Toxic”; in the data set with KB [5] it was 11.2%; with IGROV-1 [9], 47.2%; in the data set on MCF7 [10], “Non-Toxic”; with IGROV-1 [11], 22%. Besides, the Activity with DNA worked out at 0.19 s⁻¹. Further, the “fold change (FC)” value with KB [2] was found to be 3.5; in the data set on MCF7 [8], 1.6. Moreover, in data set [3], the viability at 72 h, 30 µM turned out to be 78.9%. Also, the result (in the data set listed under Homo sapiens; in data set [15]) was Active. Besides, the result in the data set with KB [6], with IGROV-1 [13] and in the data set with KB [16] was inactive. The viability at 72 h, 50 µM in data set [7] was 76.4%. For the same compound, the Stability entry in [12] and in [14] was “Unstable” throughout.
In [17], `Nc1nc(O)c2nc(CNc3ccc(C(=O)N[C@@H](CCC(=O)NCCNC(=O)CCSSC[C@H](NC(=O)CC[C@H](N)C(=O)O)C(=O)NCC(=O)O)C(=O)O)cc3)cnc2n1` came in with a Retention_time of 8.77 min.
For `Nc1nc(=O)c2nc(CNc3ccc(C(=O)N[C@@H](CCC(=O)O)C(=O)O)cc3)cnc2[nH]1`, the outcome in the data set on KB [18], in the data set on KB [2] and in the data set with IGROV-1 [19] was inactive. The result in the data set listed under Homo sapiens was Active.
As for `Nc1nc(O)c2nc(CNc3ccc(C(=O)N[C@@H](CCC(=O)NCCNC(=O)CCS)C(=O)O)cc3)cnc2n1`, the Retention_time in [17] was determined as 9.12 min.
With `Nc1nc(O)c2nc(CNc3ccc(C(=O)N[C@@H](CCC(=O)NCCNC(=O)CCCCCCC(=O)NCCCNC(=O)c4ccc(CN(Cc5ccccn5)C(c5ccccn5)c5ccccn5)nc4)C(=O)O)cc3)cnc2n1`, the Activity is given as 88.1% with KB [1]; “Non-Toxic” in the data set with MCF7 [20]; “Non-Toxic” with MCF7 [4]; 62.4% in the data set with KB [5]; “Non-Toxic” in the data set with MCF7 [23]; 82.4% in the data set on IGROV-1 [9]. Further, the Activity result in the data set with MCF7 [10] was “Non-Toxic”; with IGROV-1 [11] it was 58.1%; in the data set on DNA, 0.16 s⁻¹. The outcome in the data set with KB [2], with KB [22], with KB [6], with IGROV-1 [13], in the data set with KB [16] and with KB [24] was inactive. For the same compound, the result (in the data set listed under Homo sapiens; in [15]) was Active. Also, the Stability result in data set [21] is given as “Stable”. Besides, the “fold change (FC)” value in the data set with MCF7 [8] is reported as 1.6.
Take `Nc1nc2ncc(CNc3ccc(C(=O)N[C@@H](CCC(=O)O)C(=O)O)cc3)nc2c(=O)[nH]1` [FOLIC ACID]: in the data set with MCF7 [25], the Activity result is “Non-Toxic”.
